Results reported in ChEMBL document CHEMBL5338743, “Identification of a Selective SCoR2 Inhibitor That Protects Against Acute Kidney Injury” (J Med Chem, 2023).
Calls of active or inactive are those of the source. The calls are words filed in the database; no cut-off is given here.

What was measured:
Mus musculus [1] = assay: In vivo inhibition of AKR1B1 in mouse assessed as reduction in methyl glyoxylate metabolic activity in kidneys at 120 mg/kg body weight, ip administered as single dose into abdomen measured after 18 hrs; type: functional, organism-based
Mus musculus [2] = assay: Protection against ischemia/reperfusion induced acute kidney injury in mouse assessed as reduction in sloughed debris in the tubular lumen at 120 mg/kg, ip pretreated for 18 hrs followed by kidney injury surgery and measured after 24 hrs by H and E staining based analysis; type: functional, organism-based; settings: time 42.0 hrs
In short: (§1)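 Mice dosed i.p. 120 mg/kg 18 h before I/R surgery, kidneys harvested 24 h later, H&E-stained. Tubular lysis, brush-border loss and luminal debris scored 0–2 over more than five fields per animal; n=5 mice per group, vehicle controls.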

[3] = Renal toxicity in mouse assessed as effect on anatomy of medulla at 120 mg/kg, ip treated for 18 hrs under basal conditions by H and E staining based analysis; type: organism-based; settings: in vivo
In short: (§2)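 Sham-operated mice given 120 mg/kg i.p. or vehicle; kidney cortex and medulla examined by H&E staining.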

[4] = In vivo inhibition of SCoR2 in ischemia/reperfusion induced acute kidney injury mouse model assessed as reduction in SNO-CoA metabolic activity in kidneys at 120 mg/kg, ip pretreated for 18 hrs followed by kidney injury surgery and measured after 24 hrs relative to control; type: functional; settings: time 42 hrs
In short: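 Male mice (9–11 weeks, 25–28 g) dosed i.p. 18 h before renal ischemia–reperfusion surgery under isoflurane; kidneys taken 24 h after reperfusion. Kidney lysate SNO-CoA reductase activity measured with 200 μM SNO-CoA, 100 μM NADPH, 2 min, triplicate assays; DMSO-treated controls.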

Mus musculus [5] = assay: In vivo inhibition of SCoR2 in C57BL/6J mouse assessed as reduction in SNO-CoA metabolic activity in spleen at 120 mg/kg body weight, ip administered as single dose into abdomen measured after 18 hrs; type: functional, organism-based
In short: (§3)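 Single i.p. injection into the mouse abdomen, DMSO vehicle; organs collected 18 h later. Tissues homogenized in 50 mM phosphate pH 7.0, 150 mM NaCl, EDTA/DTPA, then clarified; lysate started reactions with 200 μM SNO-CoA and 100 μM NADPH, 2 min, NADPH loss monitored, in triplicate. Compared with vehicle and SCoR2−/− kidneys.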

Mus musculus [6] = assay: Protection against ischemia/reperfusion induced acute kidney injury in mouse assessed as reduction in loss of brush borders at 120 mg/kg, ip pretreated for 18 hrs followed by kidney injury surgery and measured after 24 hrs by H and E staining based analysis; type: functional, organism-based; settings: time 42.0 hrs; in short: as §1
Mus musculus [7] = assay: Protection against ischemia/reperfusion induced acute kidney injury in mouse assessed as reduction in tubular lysis at 120 mg/kg, ip pretreated for 18 hrs followed by kidney injury surgery and measured after 24 hrs by H and E staining based analysis; type: functional, organism-based; settings: time 42.0 hrs; in short: as §1
[8] = molecular target: Aldo-keto reductase family 1 member B1 (Homo sapiens, UniProt P15121); assay: Inhibition of C-terminal 6His-tagged human recombinant AKR1B1 expressed in Escherichia coli BL21-CodonPlus competent cells using methyl glyoxylate as substrate incubated for 2 mins in presence of NADPH
In short: (§4)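 Purified enzyme at 200 nM (SCoR2 with 100 μM SNO-CoA; AKR1B1 with 100 μM methylglyoxylate) in 50 mM phosphate pH 7.0 with serial inhibitor dilutions; started with 100 μM NADPH, 2 min. Rate from 340 nm decrease, normalized to 20 nM protein activity; IC50 fitted, n=3. Selectivity taken as AKR1B1/SCoR2 IC50 ratio.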

Mus musculus [9] = assay: In vivo inhibition of SCoR2 in C57BL/6J mouse assessed as reduction in SNO-CoA metabolic activity in lung at 120 mg/kg body weight, ip administered as single dose into abdomen measured after 18 hrs; type: functional, organism-based; in short: as §3
Mus musculus [10] = assay: Protection against ischemia/reperfusion induced acute kidney injury in mouse assessed as reduction in blood urea nitrogen level at 120 mg/kg, ip pretreated for 18 hrs followed by kidney injury surgery and measured after 24 hrs; type: functional, organism-based; settings: time 42.0 hrs
In short: (§5)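 Male mice (9–11 weeks, 25–28 g) given i.p. dose 18 h before ischemia–reperfusion AKI surgery under isoflurane; serum taken 24 h after reperfusion. Creatinine and BUN measured by a clinical laboratory; DMSO-treated controls.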

Mus musculus [11] = assay: In vivo inhibition of SCoR2 in C57BL/6J mouse assessed as reduction in SNO-CoA metabolic activity in liver at 120 mg/kg body weight, ip administered as single dose into abdomen measured after 18 hrs; type: functional, organism-based; in short: as §3
[12] = molecular target: T1, Aldo-keto reductase family 1 member A1 (Homo sapiens, UniProt P14550); assay: Inhibition of C-terminal 6His-tagged human recombinant SCoR2 AKR1A1 expressed in Escherichia coli BL21-CodonPlus competent cells using SNO-CoA as substrate incubated for 2 mins in presence of NADPH; in short: as §4
T1 sequence (P14550 whole entry): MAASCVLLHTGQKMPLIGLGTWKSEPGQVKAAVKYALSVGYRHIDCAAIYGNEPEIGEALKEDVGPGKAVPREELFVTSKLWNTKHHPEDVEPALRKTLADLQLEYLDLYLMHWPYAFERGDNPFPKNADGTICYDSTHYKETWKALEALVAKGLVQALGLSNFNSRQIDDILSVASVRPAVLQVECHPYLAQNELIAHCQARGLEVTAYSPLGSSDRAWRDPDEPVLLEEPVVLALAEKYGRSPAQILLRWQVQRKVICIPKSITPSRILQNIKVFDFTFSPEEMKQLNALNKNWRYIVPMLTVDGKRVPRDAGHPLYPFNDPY

Mus musculus [13] = assay: In vivo inhibition of SCoR2 in C57BL/6J mouse assessed as reduction in SNO-CoA metabolic activity in brain at 120 mg/kg body weight, ip administered as single dose into abdomen measured after 18 hrs; type: functional, organism-based; in short: as §3
Mus musculus [14] = assay: In vivo inhibition of SCoR2 in C57BL/6J mouse assessed as reduction in SNO-CoA metabolic activity in heart at 120 mg/kg body weight, ip administered as single dose into abdomen measured after 18 hrs; type: functional, organism-based; in short: as §3
[15] = Renal toxicity in mouse assessed as effect on anatomy of cortex at 120 mg/kg, ip treated for 18 hrs under basal conditions by H and E staining based analysis; type: organism-based; settings: in vivo; in short: as §2
Mus musculus [16] = assay: Protection against ischemia/reperfusion induced acute kidney injury in mouse assessed as reduction in serum creatinine level at 120 mg/kg, ip pretreated for 18 hrs followed by kidney injury surgery and measured after 24 hrs; type: functional, organism-based; settings: time 42.0 hrs; in short: as §5
[17] = molecular target: T2, Aldo-keto reductase family 1 member A1 (Homo sapiens) (UniProt P14550); assay: (§6) Binding affinity to C-terminal 6His-tagged human recombinant SCoR2 AKR1A1 expressed in Escherichia coli BL21-CodonPlus competent cells assessed as thermal stability by measuring melting temperature at +/- 250 uM preincubated for 15 mins with NADP+ followed by compound addition and measured after 30 mins by SYPRO orange dye based DSF analysis (reference value: 51.4 degreeC)
T2 sequence (whole entry): T1 sequence (P14550 whole entry)
In short: (§7)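 5 μM protein with or without 250 μM NADPH or NADP⁺ and 250 μM inhibitor; cofactor preincubated 15 min, then inhibitor 30 min at room temperature. 10X SYPRO Orange added; temperature ramped 25–70°C in 0.3°C steps. DMSO-matched controls (1%); duplicates.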

[18] = molecular target: T2, Aldo-keto reductase family 1 member A1 (Homo sapiens); assay: as §6, with “NADPH” for “NADP+”; in short: as §7

Q: With `O=C1NC(=O)C2(N1)c1ccccc1-c1ccc(C3CC3)cc12` (stereo not drawn) as the compound, how does the inhibition (Mus musculus [1]) read?
A: The inhibition was “inactive”.

Q: And the Activity (Mus musculus [2])?
A: Its Activity is “Active”.

Q: What about the Activity [3] of the same compound?
A: The Activity was “Non-Toxic”.

Q: And the inhibition in vivo at 120 mg/kg [4]?
A: The inhibition in vivo at 120 mg/kg was 80%.

Q: What about the inhibition (Mus musculus [5]) of the same compound?
A: The inhibition was “Active”.

Q: What about the Activity (Mus musculus [6]) of the same compound?
A: The Activity was “Active”.

Q: And the Activity (Mus musculus [7])?
A: The Activity was “Active”.

Q: And the IC50 [8]?
A: Its IC50 is 903 nM.

Q: And the inhibition (Mus musculus [9])?
A: The inhibition was “Active”.

Q: What about the Activity (Mus musculus [10]) of the same compound?
A: The Activity was “Active”.

Q: And the inhibition (Mus musculus [11])?
A: Its inhibition is “Active”.

Q: And the IC50 [12]?
A: Its IC50 is 93 nM.

Q: What about the inhibition (Mus musculus [13]) of the same compound?
A: Its inhibition is “inactive”.

Q: And the inhibition (Mus musculus [14])?
A: Its inhibition is “Active”.

Q: And the Activity [15]?
A: Its Activity is “Non-Toxic”.

Q: And the Activity (Mus musculus [16])?
A: The Activity was “Active”.

Q: And the Tm [17]?
A: The Tm was 54.4 °C.

Q: What about the Tm [18] of the same compound?
A: The Tm was 53.4 °C.
